In ChEMBL document CHEMBL2074053, “Modified jatrophane diterpenes as modulators of multidrug resistance from Euphorbia dendroides L” (Bioorg Med Chem, 2003) one finds Activity data, which are given here for 7 compounds.

Holding throughout (type): functional, cell-based
Common to all, as to details: k562/r7, 5 µM

Series [1] addresses T1, ATP-dependent translocase ABCB1 (Homo sapiens, UniProt P08183). Nature of the series: TP_TRANSPORTER: inhibition of Daunomycin efflux (Daunomycin: 10 uM, 13alpha-OH Terracinolide B: 5 uM) in K562/R7 cells. The essentials:
(§1)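 Cells washed twice in ice-cold PBS and held on ice. Intracellular daunomycin read by flow cytometry. Efflux inhibition is the fluorescence shift relative to 2 µM cyclosporin A as positive control. Duplicates, at least three separate experiments.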

Series [2] has as its target T1, ATP-dependent translocase ABCB1. Nature of the series: TP_TRANSPORTER: inhibition of Daunomycin efflux (Daunomycin: 10 uM, 13alpha-OH Terracinolide G: 5 uM) in K562/R7 cells. The essentials: as §1
For series [3] the target is unchanged. Nature of the series: TP_TRANSPORTER: inhibition of Daunomycin efflux (Daunomycin: 10 uM, Terracinolide L: 5 uM) in K562/R7 cells. The essentials: as §1
Series [4] has the same target. Nature of the series: TP_TRANSPORTER: inhibition of Daunomycin efflux (Daunomycin: 10 uM, Epiabeodendroidin F: 5 uM) in K562/R7 cells. The essentials:
as §1

Series [5] shares this target. Briefly: TP_TRANSPORTER: inhibition of Daunomycin efflux (Daunomycin: 10 uM, Terracinolide B: 5 uM) in K562/R7 cells. The essentials: as §1
The target is the same in series [6]. Briefly: TP_TRANSPORTER: inhibition of Daunomycin efflux (Daunomycin: 10 uM, Terracinolide C: 5 uM) in K562/R7 cells. The essentials: as §1
Series [7] has the same target. Briefly: TP_TRANSPORTER: inhibition of Daunomycin efflux (Daunomycin: 10 uM, Terracinolide K: 5 uM) in K562/R7 cells. The essentials:
as §1

Each structure is given as a SMILES string.

T1 sequence (P08183 whole entry): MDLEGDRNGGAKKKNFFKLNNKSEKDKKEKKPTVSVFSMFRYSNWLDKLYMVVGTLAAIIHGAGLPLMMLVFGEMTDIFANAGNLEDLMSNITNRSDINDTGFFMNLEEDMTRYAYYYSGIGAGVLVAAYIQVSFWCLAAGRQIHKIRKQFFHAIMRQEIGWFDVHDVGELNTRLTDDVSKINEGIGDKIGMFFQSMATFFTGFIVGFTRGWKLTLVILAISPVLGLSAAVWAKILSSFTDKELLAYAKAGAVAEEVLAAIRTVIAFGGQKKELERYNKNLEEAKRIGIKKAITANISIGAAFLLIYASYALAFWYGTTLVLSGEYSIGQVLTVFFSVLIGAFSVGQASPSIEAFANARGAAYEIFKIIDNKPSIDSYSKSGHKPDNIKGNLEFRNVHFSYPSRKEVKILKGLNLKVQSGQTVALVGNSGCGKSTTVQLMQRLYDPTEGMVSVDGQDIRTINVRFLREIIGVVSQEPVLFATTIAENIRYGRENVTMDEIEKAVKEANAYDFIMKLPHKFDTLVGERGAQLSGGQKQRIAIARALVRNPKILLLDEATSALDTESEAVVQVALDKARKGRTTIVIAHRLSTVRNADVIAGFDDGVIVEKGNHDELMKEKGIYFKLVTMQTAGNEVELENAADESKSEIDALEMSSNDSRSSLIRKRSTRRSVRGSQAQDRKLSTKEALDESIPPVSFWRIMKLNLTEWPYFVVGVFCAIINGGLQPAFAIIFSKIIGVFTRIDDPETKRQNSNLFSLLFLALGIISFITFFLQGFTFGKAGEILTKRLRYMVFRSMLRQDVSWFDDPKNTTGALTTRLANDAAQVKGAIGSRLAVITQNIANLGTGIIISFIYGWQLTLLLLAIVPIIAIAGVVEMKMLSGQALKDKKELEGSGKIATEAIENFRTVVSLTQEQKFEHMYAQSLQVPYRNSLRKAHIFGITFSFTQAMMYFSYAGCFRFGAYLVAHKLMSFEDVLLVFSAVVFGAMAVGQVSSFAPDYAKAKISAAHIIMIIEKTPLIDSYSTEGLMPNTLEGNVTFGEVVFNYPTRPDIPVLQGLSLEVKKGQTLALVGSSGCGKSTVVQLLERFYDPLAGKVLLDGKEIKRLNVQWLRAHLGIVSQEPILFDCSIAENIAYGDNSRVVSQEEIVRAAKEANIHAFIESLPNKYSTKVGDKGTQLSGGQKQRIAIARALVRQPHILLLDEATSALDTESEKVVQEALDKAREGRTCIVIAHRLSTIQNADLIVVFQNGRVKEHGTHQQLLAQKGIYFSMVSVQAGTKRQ

With `CC(=O)O[C@H]1[C@@H](OC(C)=O)C(C)(C)/C=C/[C@@](C)(O)C(=O)[C@@]2(OC(C)=O)C[C@@](C)(OC(C)=O)[C@H](OC(C)=O)[C@@H]2[C@H]2OC(=O)CC[C@@]2(OC(C)=O)[C@@H]1OC(=O)C(C)C`, the Activity result in series [1] is “inhibitor [+]”. Turning to `CC(=O)O[C@H]1[C@@H](OC(C)=O)C(C)(C)/C=C/[C@@](C)(O)C(=O)[C@@]2(O)C[C@@](C)(OC(C)=O)[C@H](OC(C)=O)[C@@H]2[C@H]2OC(=O)CC[C@@]2(OC(C)=O)[C@@H]1OC(=O)C(C)C`, the Activity entry in series [2] is “inhibitor [+]”. Consider `CC(=O)O[C@H]1[C@@H](OC(C)=O)C(C)(C)/C=C/[C@H](C)C(=O)[C@@]2(OC(C)=O)C[C@@](C)(O)[C@H](OC(C)=O)[C@@H]2[C@H]2OC(=O)CC[C@@]2(OC(=O)C(C)C)[C@@H]1OC(=O)C(C)C`, for which the Activity result in series [3] is “is not an inhibitor [-]”.

Regarding `C=C1[C@H](OC(=O)c2ccccc2)[C@@H](OC(C)=O)[C@@H](OC(C)=O)C(C)(C)/C=C/[C@H](C)[C@]2(O)C[C@@](C)(O)[C@H](OC(C)=O)[C@@H](C2=O)[C@H]1OC(=O)C(C)C` [EPIABEODENDROIDIN F], the Activity result in series [4] was “inhibitor [+]”. Turning to `CC(=O)O[C@H]1[C@@H](OC(C)=O)C(C)(C)/C=C/[C@H](C)C(=O)[C@@]2(OC(C)=O)C[C@@](C)(OC(C)=O)[C@H](OC(C)=O)[C@@H]2[C@H]2OC(=O)CC[C@@]2(OC(C)=O)[C@H]1OC(=O)C(C)C` [TERRACINOLIDE B], the Activity entry in series [5] is “inhibitor [+]”. For the compound `CC(=O)O[C@H]1[C@@H](OC(C)=O)C(C)(C)/C=C/[C@H](C)C(=O)[C@@]2(OC(C)=O)C[C@@](C)(OC(C)=O)[C@H](O)[C@@H]2[C@H]2OC(=O)CC[C@@]2(OC(C)=O)[C@@H]1OC(=O)C(C)C` [TERRACINOLIDE C], the Activity result in series [6] is “inhibitor [+]”.

As for `CC(=O)O[C@H]1[C@@H](OC(C)=O)C(C)(C)/C=C/[C@H](C)C(=O)[C@@]2(OC(C)=O)C[C@@](C)(O)[C@H](OC(C)=O)[C@@H]2[C@H]2OC(=O)CC[C@@]2(OC(C)=O)[C@@H]1OC(=O)C(C)C` [TERRACINOLIDE K], the Activity entry in series [7] is “inhibitor [+]”.
